Assay results taken from ChEMBL document CHEMBL2417481, “Regioselective synthesis of 6-substituted-2-amino-5-bromo-4(3H)-pyrimidinones and evaluation of their antiviral activity” (Eur J Med Chem, 2013).

Key:
[1] = Cytotoxicity against MDCK cells assessed as morphological changes; format: cell-based, Canis lupus familiaris; details: dog
Influenza B virus = assay: Antiviral activity against Influenza B virus infected in MDCK cells assessed as reduction in virus-induced cytopathogenicity; format: functional, organism-based
Procedure, shortened: (§1)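 Confluent cell monolayers (Vero, HeLa, HEL or MDCK, as named in each line) were infected with 100 CCID50 of virus while exposed to a range of compound concentrations. Cytopathicity was scored once it was complete in untreated infected controls.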

Influenza A virus [2] = assay: Antiviral activity against Influenza A virus H1N1 infected in MDCK cells assessed as reduction in virus-induced cytopathogenicity; format: functional, organism-based; procedure, shortened: as §1
Influenza A virus [3] = assay: Antiviral activity against Influenza A virus […] infected in MDCK cells assessed as reduction in virus-induced cytopathogenicity; format: functional, organism-based; procedure, shortened: as §1
Felid alphaherpesvirus 1 = assay: Antiviral activity against Feline Herpes virus infected in cat CRFK cells assessed as inhibition of virus-induced cytopathic effect by MTS assay; format: functional, organism-based; details: Felid alphaherpesvirus 1, CRFK
Coxsackievirus B4 [4] = assay: Antiviral activity against Coxsackievirus B4 infected in african green monkey Vero cells assessed as reduction in virus-induced cytopathogenicity; format: functional, organism-based; details: Enterovirus B; procedure, shortened: as §1
[5] = Cytotoxicity against human HEL cells assessed as morphological changes; format: cell-based
[6] = system: Mammalian orthoreovirus 1; assay: Antiviral activity against Reovirus-1 infected in african green monkey Vero cells assessed as reduction in virus-induced cytopathogenicity; format: functional, organism-based; details: Mammalian orthoreovirus 1, Vero
Procedure, shortened: (§2)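 Confluent Vero monolayers in 96-well plates were inoculated with 100 CCID50 of virus together with varying compound concentrations. Cytopathicity was scored once it was complete in untreated virus-infected control cultures.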

Human alphaherpesvirus 3 [7] = assay: Antiviral activity against thymidine kinase positive Varicella-zoster virus OKA infected in human HEL cells assessed as reduction in virus plaque formation; format: functional, cell-based, Human herpesvirus 3 strain Oka vaccine; details: Human alphaherpesvirus 3, OKA
Procedure, shortened: (§3)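 Confluent HEL fibroblast cultures received 20 PFU of VZV together with varying compound concentrations. Plaque formation was read when it reached completion in untreated virus controls.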

Sindbis virus = assay: Antiviral activity against Sindbis virus infected in african green monkey Vero cells assessed as reduction in virus-induced cytopathogenicity; format: functional, organism-based; procedure, shortened: as §1
Coxsackievirus B4 [8] = assay: Antiviral activity against Coxsackievirus B4 infected in human HeLa cells assessed as reduction in virus-induced cytopathogenicity; format: functional, organism-based; details: Enterovirus B; procedure, shortened: as §1
[9] = Cytotoxicity against african green monkey Vero cells assessed as morphological changes; format: cell-based; details: chlorocebus sabaeus
[10] = Cytotoxicity against cat CRFK cells assessed as cell viability by MTS assay; format: cell-based, Felis catus
Feline coronavirus = assay: Antiviral activity against Feline coronavirus infected in cat CRFK cells assessed as inhibition of virus-induced cytopathic effect by MTS assay; format: functional, organism-based; details: Alphacoronavirus 1, CRFK
[11] = Cytotoxicity against human HeLa cells assessed as morphological changes; format: cell-based
Human alphaherpesvirus 3 [12] = assay: Antiviral activity against thymidine kinase negative Varicella-zoster virus 07-1 infected in human HEL cells assessed as reduction in the virus plaque formation; format: functional, organism-based; details: Human alphaherpesvirus 3, 07-1, HEL; procedure, shortened: as §3
Punta Toro virus = assay: Antiviral activity against Punta Toro virus infected in african green monkey Vero cells assessed as reduction in virus-induced cytopathogenicity; format: functional, organism-based; procedure, shortened: as §1
[13] = system: Respiratory syncytial virus; assay: Antiviral activity against Respiratory syncytial virus Long infected in human HeLa cells assessed as reduction in virus-induced cytopathogenicity; format: functional, organism-based; procedure, shortened: as §1
Human alphaherpesvirus 2 = assay: Antiviral activity against Herpes simplex virus-2 G infected in human HEL cells assessed as reduction in virus-induced cytopathogenicity; format: functional, organism-based; details: Human alphaherpesvirus 2, strain G; procedure, shortened: as §1
Human alphaherpesvirus 1 [14] = assay: Antiviral activity against Herpes simplex virus-1 KOS infected in human HEL cells assessed as reduction in virus-induced cytopathogenicity; format: functional, organism-based; details: Human alphaherpesvirus 1, KOS; procedure, shortened: as §1
Cytomegalovirus [15] = assay: Antiviral activity against Cytomegalovirus Davis infected in human HEL cells assessed as reduction in virus plaque formation; format: functional, organism-based; details: Human betaherpesvirus 5, Davis
Procedure, shortened: (§4)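 Confluent HEL fibroblasts were inoculated with 100 PFU of CMV at graded compound concentrations. Plaques were counted once formation was complete in untreated infected controls.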

[16] = system: Vesicular stomatitis virus; assay: Antiviral activity against Vesicular stomatitis virus infected in human HEL cells assessed as reduction in virus-induced cytopathogenicity; format: functional, organism-based; procedure, shortened: as §1
[17] = system: Vesicular stomatitis virus; assay: Antiviral activity against Vesicular stomatitis virus infected in human HeLa cells assessed as reduction in virus-induced cytopathogenicity; format: functional, organism-based; procedure, shortened: as §1
Human respirovirus 3 = assay: Antiviral activity against Parainfluenza virus 3 infected in african green monkey Vero cells assessed as reduction in virus-induced cytopathogenicity; format: functional, organism-based; details: Human respirovirus 3, Vero; procedure, shortened: as §2
Cytomegalovirus [18] = assay: Antiviral activity against Cytomegalovirus AD-169 infected in human HEL cells assessed as reduction in virus plaque formation; format: functional, organism-based; details: Human betaherpesvirus 5, AD-169, HEL; procedure, shortened: as §4
Human alphaherpesvirus 1 [19] = assay: Antiviral activity against thymidine kinase negative […] Herpes simplex virus-1 KOS infected in human HEL cells assessed as reduction in virus-induced cytopathogenicity; format: functional, organism-based; details: Human alphaherpesvirus 1, KOS; procedure, shortened: as §1

NC12CC3CC(CC(C3)C1)C2 [AMANTADINE]
0.8 µM: EC50 (Influenza A virus [3])
> 200 µM: MCC [1] | EC50 (Influenza B virus)
140 µM: EC50 (Influenza A virus [2])

CCCCCc1nc(N)[nH]c(=O)c1Br
20 µM: MCC [11]
> 100 µM: EC50 (Felid alphaherpesvirus 1) | MCC [1] | EC50 (Coxsackievirus B4 [4]) | EC50 [6] | EC50 (Influenza B virus) | EC50 (Sindbis virus) | MCC [9] | MCC [10] | EC50 (Feline coronavirus) | EC50 (Punta Toro virus) | EC50 (Influenza A virus [2]) | EC50 (Human alphaherpesvirus 2) | EC50 (Human alphaherpesvirus 1 [14]) | EC50 (Influenza A virus [3]) | EC50 [16] | EC50 (Human respirovirus 3) | EC50 (Human alphaherpesvirus 1 [19])
2 µM: EC50 [17]
> 20 µM: MCC [5]
> 4 µM: EC50 (Human alphaherpesvirus 3 [7]) | EC50 (Coxsackievirus B4 [8]) | EC50 (Human alphaherpesvirus 3 [12]) | EC50 [13] | EC50 (Cytomegalovirus [15]) | EC50 (Cytomegalovirus [18])

COc1ccc(/C=C/c2nc(N)[nH]c(=O)c2Br)cc1OC
> 100 µM: EC50 (Felid alphaherpesvirus 1) | EC50 (Coxsackievirus B4 [4]) | MCC [5] | EC50 [6] | EC50 (Human alphaherpesvirus 3 [7]) | EC50 (Sindbis virus) | EC50 (Coxsackievirus B4 [8]) | MCC [9] | MCC [10] | EC50 (Feline coronavirus) | MCC [11] | EC50 (Human alphaherpesvirus 3 [12]) | EC50 (Punta Toro virus) | EC50 [13] | EC50 (Human alphaherpesvirus 2) | EC50 (Human alphaherpesvirus 1 [14]) | EC50 (Cytomegalovirus [15]) | EC50 [16] | EC50 (Human respirovirus 3) | EC50 (Cytomegalovirus [18]) | EC50 (Human alphaherpesvirus 1 [19])
100 µM: MCC [1]
45 µM: EC50 [17]
> 20 µM: EC50 (Influenza B virus) | EC50 (Influenza A virus [2]) | EC50 (Influenza A virus [3])

Nc1nc2c(ncn2COC(CO)CO)c(=O)[nH]1 [GANCICLOVIR]
0.38 µM: EC50 (Cytomegalovirus [15])
3.1 µM: EC50 (Cytomegalovirus [18])
0.9 µM: EC50 (Felid alphaherpesvirus 1) | EC50 (Human alphaherpesvirus 2)
> 100 µM: MCC [5] | MCC [10] | EC50 (Feline coronavirus) | MCC [11] | EC50 (Human alphaherpesvirus 1 [14])

CCCc1nc(N)[nH]c(=O)c1Br
> 100 µM: EC50 (Felid alphaherpesvirus 1) | MCC [1] | EC50 (Coxsackievirus B4 [4]) | MCC [5] | EC50 [6] | EC50 (Human alphaherpesvirus 3 [7]) | EC50 (Influenza B virus) | EC50 (Sindbis virus) | EC50 (Coxsackievirus B4 [8]) | MCC [9] | MCC [10] | EC50 (Feline coronavirus) | MCC [11] | EC50 (Human alphaherpesvirus 3 [12]) | EC50 (Punta Toro virus) | EC50 [13] | EC50 (Influenza A virus [2]) | EC50 (Human alphaherpesvirus 2) | EC50 (Human alphaherpesvirus 1 [14]) | EC50 (Influenza A virus [3]) | EC50 (Cytomegalovirus [15]) | EC50 [16] | EC50 [17] | EC50 (Human respirovirus 3) | EC50 (Cytomegalovirus [18]) | EC50 (Human alphaherpesvirus 1 [19])

Nc1nc2c(ncn2COCCO)c(=O)[nH]1 [ACYCLOVIR]
> 250 µM: MCC [5] | EC50 [16]

O=c1[nH]c(=O)n([C@H]2C[C@H](O)[C@@H](CO)O2)cc1/C=C/Br [BRIVUDINE]
33 µM: EC50 (Human alphaherpesvirus 3 [12])
0.02 µM: EC50 (Human alphaherpesvirus 3 [7])
> 250 µM: MCC [5] | EC50 [16] | EC50 (Human alphaherpesvirus 1 [19])
0.4 µM: EC50 (Human alphaherpesvirus 1 [14])

CC(N)C12CC3CC(CC(C3)C1)C2 (configuration not stated) [RIMANTADINE]
> 200 µM: MCC [1] | EC50 (Influenza B virus)

Nc1ncnc2c1ncn2C[C@H](O)CO [(S)-DHPA]
> 250 µM: EC50 (Coxsackievirus B4 [4]) | EC50 [6] | EC50 (Sindbis virus) | EC50 (Coxsackievirus B4 [8]) | MCC [9] | MCC [11] | EC50 (Punta Toro virus) | EC50 [13] | EC50 [17] | EC50 (Human respirovirus 3)

NC(=O)c1ncn([C@@H]2O[C@H](CO)[C@@H](O)[C@H]2O)n1 [RIBAVIRIN]
> 100 µM: MCC [1]
22 µM: EC50 (Coxsackievirus B4 [8])
112 µM: EC50 (Punta Toro virus)
9.6 µM: EC50 (Influenza A virus [2])
> 250 µM: EC50 (Coxsackievirus B4 [4]) | EC50 [6] | EC50 (Sindbis virus) | MCC [9] | MCC [11]
7.2 µM: EC50 (Influenza A virus [3])
5 µM: EC50 [13]
8.3 µM: EC50 (Influenza B virus)

Nc1ccn(C[C@@H](CO)OCP(=O)(O)O)c(=O)n1 [CIDOFOVIR]
0.51 µM: EC50 (Cytomegalovirus [15])
> 250 µM: MCC [5] | EC50 [16]
3.1 µM: EC50 (Cytomegalovirus [18])
